KCNK9 inh = KCNK9 potassium channel inhibitors, primary screen, HEK293 cells, thallium flux. Potassium channel subfamily K member 9 (Homo sapiens), Q9NPC2. 1.2% of 310,000 active. FluxOR thallium flux fluorescence; active compounds read low. B-score at 10 µM;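 active means ratio B-score over 3 SD below the library mean, with starting fluorescence within 5 SD of its mean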;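 further: negative B-score means less thallium flux so channel inhibition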
Target sequence (Q9NPC2 whole entry, looked up): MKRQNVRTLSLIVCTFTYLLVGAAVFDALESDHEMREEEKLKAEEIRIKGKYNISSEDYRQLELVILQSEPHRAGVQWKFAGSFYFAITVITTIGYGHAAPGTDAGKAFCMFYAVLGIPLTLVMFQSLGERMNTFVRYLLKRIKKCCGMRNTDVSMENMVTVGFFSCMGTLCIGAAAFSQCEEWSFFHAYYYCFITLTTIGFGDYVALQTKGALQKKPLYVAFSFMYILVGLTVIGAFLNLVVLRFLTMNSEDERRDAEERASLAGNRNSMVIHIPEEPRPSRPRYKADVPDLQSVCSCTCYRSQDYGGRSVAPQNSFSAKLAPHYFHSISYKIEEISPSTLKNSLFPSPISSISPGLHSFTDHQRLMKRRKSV
KCNK3 block = human KCNK3 channel inhibitors, primary screen, CHO cells, FluxOR thallium flux, B-score. Potassium channel subfamily K member 3 (Homo sapiens), O14649. FluxOR fluorescence; active compounds read low. B-score at 10 µM. 0.84% of 340,000 active;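 active means B-score under library mean minus 4 SD, starting fluorescence ratio at most library mean plus 5 SD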;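 further: more negative B-score means stronger inhibition of thallium flux through KCNK3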
KCNQ1 block = inhibitors of human KCNQ1 channel, primary screen, cell-based, thallium flux, high-throughput; CHO-K1 KCNQ1, FluxOR thallium flux fluorescence; active compounds read high; B-score at 10 µM; 1.3% of 310,000 active; AID 2642, 2010;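 active means compounds whose thallium flux B-score, printed positive for inhibition, exceeds three library SD while starting fluorescence stays within three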;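 further: channel opened by potassium depolarization with thallium stimulus after 20 min compound exposure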
KCNQ1 act = potentiators or activators of KCNQ1 channel, primary screen, cell-based, thallium flux, high-throughput. Potassium voltage-gated channel subfamily KQT member 1 (Homo sapiens), P51787. 0.35% of 310,000 active. AID 2648, 2010. CHO-K1 KCNQ1, thallium flux FluxOR fluorescence; active compounds read high. B-score at 10 µM;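 active means fluorescence ratio B-score, a plate-corrected score, at least three library SD, with initial intensity B-score within 5 SD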
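Assay system: CHO-K1 cells stably expressing KCNQ1. Medium: assay buffer for compound exposure, DMSO matched across wells. Timing: 37 °C overnight plating, 90-min dark dye load, 20-min compound pretreatment. Signal: kinetic FluxOR fluorescence, 10 s baseline plus 110 s post-stimulus.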
hERG protect = hERG rescue from dofetilide block, primary screen, cell-based, CHO-hERG, FluxOR thallium flux, dofetilide IC70; Voltage-gated inwardly rectifying potassium channel KCNH2 (Homo sapiens), Q12809; activation (rescue from dofetilide block), less the hit threshold, % at 10 µM; 0.51% of 310,000 active; AID 1511, 2009; dofetilide IC70 present;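 active means activation above the mean of controls blocked by dofetilide plus 5 SD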;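 further: thallium influx through hERG after potassium depolarization seen as dye fluorescence rise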
KCNK3 inh conf = retest of human KCNK3 channel inhibitors, confirmation, CHO cells, FluxOR thallium flux, triplicate | shares compounds with KCNK3 block | FluxOR fluorescence; 0% buffer, 100% carvedilol maximal block | ratio percent of control, % at 10 µM | 99% of 2,400 active;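 active means ratio percent of control, averaged over triplicates, above buffer control mean plus 5 SD, cut at about 64% in these data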;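 further: ratio is the fluorescence rise from min to max over baseline after thallium stimulus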
KCNK3 uninduced = thallium flux inhibition in non-induced cells, primary screen, counter-screen for KCNK3 inhibitor project, cell-based, non-induced KCNK3 line, FluxOR thallium, triplicate. shares compounds with KCNK3 block. thallium flux ratio (lower = more inhibition) at 10 µM. 40% of 2,400 active. non-induced KCNK3 parental cells; active compounds read low;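 active means thallium flux ratio, averaged over three wells, more than 5 SD below the buffer control mean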;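 further: host cells are CHO cells without KCNK3 induction; ratio is peak minus trough fluorescence over baseline then normalized to buffer controls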
The depositor's hits bear a star; i = inactive; . = not tested or not shown. The list is not random: actives were taken first. Their share in the collection is about 3.1%.

SMILES | KCNK9 inh | KCNK3 block | KCNQ1 block | KCNQ1 act | hERG protect | KCNK3 inh conf | KCNK3 uninduced
Cc1ccc(C2=NN(C(=O)CCC(=O)O)C(c3ccc4c(c3)OCO4)C2)cc1 (stereo not drawn) | i | i | i | i | -8 | . | .
O=C(C#Cc1ccccc1)c1ccco1 | i | i | i | i | -12 | . | .
COc1cc(/C=C2/C(=N)N3OC(C)=CC3=NC2=O)ccc1OCCOc1ccc(C)cc1 | i | i | i | i | -8 | . | .
COc1ccc(/C(C)=N/N2C(=O)c3ccccc3NC2c2ccc(O)c(OC)c2)cc1 (stereo not drawn) | i | -9.3* | i | i | -12 | 99* | i
CCOC(=O)C1(CCOc2ccccc2)CCN(Cc2nccn2CC)CC1 | i | i | i | i | -4 | . | .
CCN1C(=O)C(CC(=O)Nc2ccc(OC)cc2)N(CCc2ccccc2)C1=S (stereo not drawn) | i | -8.8* | i | i | -22 | 113* | i
C(=N\N1CCN(C2c3ccccc3-c3ccccc32)CC1)/c1cccnc1 | i | -10* | i | i | -9 | 85* | i
Cc1cccc(CSC2=NCCN2S(=O)(=O)c2ccc(F)cc2)c1 | i | -8.9* | i | i | -9 | 105* | i
COc1ccc([C@H]2CC(=O)C=C(/C=C/c3ccc(C(F)(F)F)cc3)C2)cc1 | . | i | . | . | . | . | .
Cc1sc2nc(SCc3nnc(-c4cccs4)o3)n(C3CCCC3)c(=O)c2c1C | i | -12* | 8* | i | -9 | 79* | i
COc1ccc2c(c1)C(SCC(=O)NCCc1ccc(Cl)cc1)CC(C)(C)O2 (stereo not drawn) | i | -9* | i | i | -13 | 78* | i
Cc1ccc(CC(=O)c2ccc(Cl)cc2)cc1 | i | i | i | i | -7 | . | .
CN(C)c1ccc(NS(=O)(=O)c2cc3c4c(c2)CC(=O)N4CCC3)cc1 | i | i | i | i | -10 | . | .
COc1cc(NC(=O)COc2ccc(Cl)cc2)ccc1NC(=O)C(C)C | i | i | i | i | 2 | . | .
CCc1ccc(-c2cc(C)no2)cc1S(=O)(=O)N1CCN(c2ccccc2OC)CC1 | i | -9.6* | i | i | -13 | 83* | 0.15*
CN(C(=O)c1cccc(NC(=O)Cc2ccc(NC(=O)C3CCN(C(=O)c4ccccc4)CC3)cc2)c1)C1CCCCC1 | . | i | . | . | . | . | .
CCOC(=O)c1ccc(NC(=O)c2ccc(OC(C)C)c(OC)c2)cc1 | i | i | i | i | -26 | . | .
CCN(CC)S(=O)(=O)c1ccc(-c2cc(C(=O)OC)sc2C(F)(F)F)cc1 | i | -9.7* | i | i | -8 | 109* | i
COc1ccc(CNCC(O)(c2ccc(Cl)cc2)c2ccc(Cl)cc2)cc1 | i | -9.3* | i | i | -38 | 131* | i
O=C(O)c1ccc(N=Nc2c(O)[nH]c3ccccc23)cc1 | i | i | i | i | -17 | . | .
Cc1ccc(NC(=S)N(Cc2ccco2)C(C)c2cccs2)c(Cl)c1 (stereo not drawn) | i | -11* | i | i | -13 | 101* | i
Cc1ccc(NC(=O)CN2C(=O)NC(C)(c3ccccc3)C2=O)c(C)c1 (stereo not drawn) | i | -11* | i | i | -1 | 85* | i
COc1cc(OC)cc(C(=O)N[C@H](C(=O)Nc2ccc(F)cc2F)C(C)C)c1 | i | i | i | i | -7 | . | .
O=C(C1CCCCC1)N1CCN(c2ccnc3cc(Cl)ccc23)CC1 | i | -8.8* | i | i | -21 | 115* | i
c1ccc(-c2nc(N3CCCCCC3)nc(-n3ccnc3)n2)cc1 | -7* | -10* | i | i | -11 | 122* | i
SMILES | KCNK9 inh | KCNK3 block | KCNQ1 block | KCNQ1 act | hERG protect | KCNK3 inh conf | KCNK3 uninduced
CCCOC(=O)c1ccc(NC(=O)CSC2=Nc3ccccc3C3CC=NN23)cc1 (stereo not drawn) | -7* | -9* | i | i | -12 | 110* | i
N#Cc1nc(COc2ccccc2F)oc1NCCc1ccccc1 | i | -10* | i | i | -8 | 102* | i
Cc1cccc(C(=O)NN/C=C/C(=O)c2ccccc2)c1 | i | -9.1* | i | i | -6 | 100* | i
O=[N+]([O-])c1ccc(C2=NN(CCO)C(=Nc3ccc(OC(F)(F)F)cc3)SC2)cc1 | i | -10* | i | i | -9 | 131* | i
CN(Cc1c(C(=O)N(C)Cc2ccccc2)nc2ccccn12)CC1Cc2ccccc2O1 (stereo not drawn) | i | i | i | i | -13 | . | .
COc1cccc(NC(=O)COC(=O)c2c3c(nc4ccccc24)CCC(C)C3)c1 (stereo not drawn) | i | -10* | i | i | -22 | 96* | i
CCN(CC)CCN(C(=O)/C=C/c1cccs1)c1nc2ccc(C)cc2s1 | i | i | i | i | -23 | . | .
O=C(O)CCCCNS(=O)(=O)/C=C/c1ccccc1 | i | i | i | i | 0 | . | .
CCOC(=O)C1(CCOC)CCN(C/C=C/c2ccccc2OC)CC1 | i | i | i | i | -11 | . | .
O=C(Nc1cccc(-c2nc3ccccc3c(=O)o2)c1)c1ccccc1 | i | -8.7* | i | i | 0 | 108* | 0.16*
CC(C)n1c(SCC(=O)N2c3ccccc3Sc3ccccc32)nc2c1c(=O)n(C)c(=O)n2C | i | -11* | i | i | -8 | 98* | i
CCc1cc2c(=O)n(Cc3ccco3)c(SCC(=O)N(C)C3CCS(=O)(=O)C3)nc2s1 (stereo not drawn) | i | -9.9* | i | i | -17 | 100* | i
Cc1ccc(NC(=S)NCCSc2ccc(Cl)cc2)cc1 | i | i | i | i | -3 | . | .
Cc1nn2c(NCCCn3ccnc3)cc(C(C)C)nc2c1-c1ccccc1 | i | -12* | i | i | -19 | 115* | 0.14*
Cc1cc(C)c(NC(=O)Cn2nnc(C(=O)Nc3ccc(F)cc3F)c2N)c(C)c1 | i | i | i | i | -4 | . | .
CC(=O)O[C@H]1[C@@H](O)[C@H](O)[C@H](Oc2c(O)c(C)c3c4c2[C@@H](C)CC[C@@H]4[C@@H](C)C[C@H]3C=C(C)C)O[C@H]1C | . | i | . | . | . | . | .

Screens as filed in PubChem.
